High-throughput results deposited in PubChem by several laboratories.
TNAP inh no acc: inhibitors of human TNAP without phosphate acceptor; P05186; purified TNAP, CDP-star luminescence, 30 min; inhibition, % at 20 µM; 200,000 tested, 0.26% active;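 active means tissue-nonspecific alkaline phosphatase inhibition above about 50% at 20 µM in the single-dose screen, limit read from the data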;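 further: 0% = DMSO negative control and 100% = EDTA positive control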
Target sequence (P05186 whole entry, looked up): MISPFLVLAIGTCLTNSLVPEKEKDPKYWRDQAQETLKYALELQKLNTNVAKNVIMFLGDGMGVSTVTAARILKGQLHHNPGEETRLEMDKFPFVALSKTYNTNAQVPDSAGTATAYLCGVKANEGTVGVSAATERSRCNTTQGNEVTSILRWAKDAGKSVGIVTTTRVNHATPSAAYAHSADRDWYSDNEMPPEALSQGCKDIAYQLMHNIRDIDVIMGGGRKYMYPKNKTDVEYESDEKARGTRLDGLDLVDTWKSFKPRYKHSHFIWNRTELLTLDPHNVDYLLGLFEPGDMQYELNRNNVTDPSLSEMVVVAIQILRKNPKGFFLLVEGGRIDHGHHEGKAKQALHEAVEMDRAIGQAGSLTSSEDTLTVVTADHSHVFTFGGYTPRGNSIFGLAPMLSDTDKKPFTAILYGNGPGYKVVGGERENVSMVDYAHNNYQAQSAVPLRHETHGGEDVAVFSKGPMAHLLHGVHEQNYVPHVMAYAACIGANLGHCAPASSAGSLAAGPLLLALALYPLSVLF
BB579 growth dn: chemicals that inhibit yeast BB579 growth in restrictive medium (lifespan-shortening candidates). S. cerevisiae BB579 growth, OD615, 48 h. inhibition, % at 10 µM. 140,000 tested, 0.51% active;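 active means inhibition above a set limit, 3 SD over the mean compound inhibition, cut at about 44% in these data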
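System: Saccharomyces cerevisiae DeaD strain BB579, replicative lifespan model yeast. Buffer or medium: restrictive glucose-based CSMM-D medium. Doses: one dose, 10 µM compound with 0.25% DMSO. Timing: 4 h preincubation and 48 h exposure at 30 °C. Detection: turbidity as optical density at 615 nm. Benchmarks: amphotericin B 10 µg/mL, positive.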
TNAP act hiacc: increases human TNAP activity under high phosphate acceptor concentration; 200,000 tested, under 10 active; AID 1136; purified TNAP, CDP-star luminescence, 1 M DEA, 30 min; stronger effect = higher value; 0 = EDTA background, 1 = DMSO-only activity; activation factor at 20 µM;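 active means activation factor at least 2 at 20 µM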
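Assay system: human TNAP; Input: enzyme diluted 1/800 final; Reagent: CDP-star luminogenic substrate at 100 µM final; Timing: 30 min, room temperature; Signal: luminescence; Evaluation: TNAP activation factor scaled between EDTA and DMSO control wells.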
TNAP inh hi DEA: inhibitors of human TNAP at high phosphate acceptor concentration; 200,000 tested, 0.03% active; AID 1135; inhibition, % at 20 µM; purified TNAP, CDP-star luminescence, 1 M DEA;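 active means over 50% inhibition of tissue-nonspecific alkaline phosphatase at 20 µM in the single-dose screen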;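 further: plate controls were DMSO wells for no effect and EDTA-quenched wells as full inhibition for full effect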
Yeast lifespan up: yeast lifespan extension | AID 775 | 130,000 tested, 0.68% active | inhibition of the nicotinamide effect, % at 10 µM | S. cerevisiae growth with nicotinamide, OD615; deaD strain in restrictive glucose medium;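 active means inhibition above a set limit, placed 3 SD over the median of all compounds, cut at about 26% in these data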;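 further: 0% = nicotinamide-treated wells and 100% = cells grown without nicotinamide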
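Buffer or medium: CSMM-D glucose medium, restrictive; test system: modified budding yeast, DeaD strain; compound: single dose 10 µM compound, 0.25% DMSO; schedule: culture preincubation 4 h, compound exposure 48 h, both 30 °C; detection: optical density (absorbance) at 615 nm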
RAM inhibit: yeast RAM network inhibition; inhibition, % at 50 µM; S. cerevisiae dse1pr::URA3 reporter, 5-FOA growth OD615, 2 d; analog-sensitive cbk1-as2 kinase mutant strain; 190,000 tested, 1.8% active;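 active means inhibition above a set limit, 3 SD over mean compound inhibition, cut at about 8.4% in these data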;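 further: 0% = DMSO-only wells with no growth and 100% = 10 µM 1-NA-PP1 full growth; inhibition rescues growth on 5-FOA so higher OD means more RAM inhibition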
RAM 5-FOA: restores 5-FOA growth of efflux-deficient yeast; 1,200 tested, under 10 active; S. cerevisiae efflux-deficient reporter strain, 5-FOA growth OD615, 2 days; AID 1305; max inhibition, %; shares compounds with RAM inhibit; call rule not given here;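 further: plate controls were vehicle for no effect and reference inhibitor for full effect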
Numbers without * were called inactive; · = no result shown. This is a sample that favours compounds with a hit; in the whole collection about 2.8% have one here.

SMILES | TNAP inh no acc | BB579 growth dn | TNAP act hiacc | TNAP inh hi DEA | Yeast lifespan up | RAM inhibit | RAM 5-FOA
COc1cccc(OCCNc2cc(N3CCOCC3)ccc2[N+](=O)[O-])c1 | -3 | -42 | 0.9 | 10 | 0 | 12* | 1
CC(C)Cn1c(N)c(-c2nc(C(C)C)c(C(=O)c3ccccc3F)s2)c(=O)n(C)c1=O | -9 | · | 1 | -1 | · | 12* | 2
CSc1nc(Sc2ccccc2Cl)c2ccccc2n1 | 5 | -35 | 1 | -3 | -22 | 3 | ·
O=C(Cn1nc(-c2ccccc2)c2ccccc2c1=O)Nc1cccc(O)c1 | -8 | · | 1.1 | -6 | · | 2 | ·
CCOC(=O)c1c(NC(=O)CSc2nnc(-c3ccco3)o2)sc(C)c1C | -8 | -22 | 1 | -2 | -8 | 12* | 4
CCN(c1ccccc1)S(=O)(=O)c1ccc(Cl)c(NC(=O)CSc2nncs2)c1 | -39 | -6 | 1 | 0 | -4 | 1 | ·
CSc1cccc(NC(=O)N2CCCC(CNS(=O)(=O)Cc3ccccc3)C2)c1 (stereo unspecified) | -3 | · | 1 | -2 | · | 1 | ·
Cc1ccccc1-c1nnc2c3ccccc3c(C)nn12 | -10 | -14 | 1 | -4 | · | 0 | ·
CCCCc1ccc(N=N/C(C(=O)Nc2ccccc2OC)=C(/C)O)cc1 | -1 | -58 | 0.9 | 8 | 14 | 20* | 8
CCOc1ccc(C(=O)NNC2CC(=O)N(Cc3ccc(Cl)cc3)C2=O)cc1OC (stereo unspecified) | -9 | · | 1 | -4 | · | -1 | ·
COc1cccc(N/C(SCc2ccccc2Cl)=C(/C#N)C(=O)NCc2cccs2)c1 | -5 | -38 | 1 | 5 | 7 | 16* | 3
COC(=O)c1c(C(=O)OC)c(-c2cccc(Cl)c2)n2c1CS(=O)C2 (stereo unspecified) | -17 | · | 1 | -2 | · | 0 | ·
CCCCC(=O)O[C@H]1CC[C@H]2[C@@H]3CCc4cc(O)ccc4[C@H]3CC[C@]12C | -12 | -43 | 1 | -4 | 10 | 14* | 7
O=C(OCC#CCSc1nnc(-c2cccc3ccccc23)o1)c1cccs1 | -8 | -45 | 1 | 0 | -9 | 14* | 2
CC(=C1C(=O)c2ccccc2C1=O)N1CCC(C(N)=O)(N2CCCCC2)CC1 | -8 | -14 | 1 | -1 | 29 | -2 | ·
CCc1c(C)nc2ncnn2c1N1CCC(C(=O)Nc2cccc(C(C)=O)c2)CC1 | -2 | -27 | 1.1 | -10 | -3 | 1 | ·
CCCCCOP(=O)(OCCCCC)C1(NS(=O)(=O)c2ccccc2)C=CC(=O)c2ccccc21 (stereo unspecified) | -3 | -1 | 1 | -4 | 1 | 12* | 1
COc1ccccc1NC(=S)NCCSc1ccc(Cl)cc1 | -23 | 10 | 1 | 2 | -6 | 7 | ·
Cc1ccc(-c2nc3cccnc3s2)cc1NS(=O)(=O)c1ccc2c(c1)OCCO2 | -1 | -9 | 1.1 | -8 | -10 | 13* | 2
COc1cccc(OC)c1C(=O)NNC(=O)c1cccc(COc2ccc3c(c2)CCC3)c1 | -22 | -77 | 1.1 | -7 | 6 | 1 | ·
COc1ccc(C)cc1N1C(=N)/C(=C2/Nc3ccccc3S2)C(c2ccccc2)C1=O (stereo unspecified) | -1 | -54 | 1 | 3 | 26 | 13* | 3
COc1ccc(C(=O)NCc2nnc(SCC(=O)N3CCCCC3)o2)cc1OC | -23 | -63 | 1 | -4 | 0 | 0 | ·
O=C1c2cnc3nc(SCc4ccc(Cl)cc4)nn3c2CC2c3ccccc3CCN12 (stereo unspecified) | 2 | -25 | 1.1 | -8 | -2 | 4 | ·
CCOC(=O)C(=Cc1ccc(OCc2ccc([N+](=O)[O-])cc2)c(OC)c1)C(=O)OCC | -10 | -46 | 1 | 2 | -4 | 16* | 3
COc1ccccc1-n1cnc2c(c1=O)c1nc3ccccc3nc1n2-c1ccc(C)cc1 | -2 | -46 | 1.1 | -8 | 3 | 11* | 3
SMILES | TNAP inh no acc | BB579 growth dn | TNAP act hiacc | TNAP inh hi DEA | Yeast lifespan up | RAM inhibit | RAM 5-FOA
Cn1nnnc1SCc1nc2ccccc2s1 | -16 | -22 | 1.1 | -6 | -12 | 1 | ·
Cc1ccc(OCCn2cc(/C=C(\C#N)C(=O)NCC3CCCO3)c3ccccc32)cc1 (stereo unspecified) | -21 | -56 | 1 | 2 | 3 | 14* | 6
O=C(CCNC(=O)c1ccco1)Nc1ccccc1N1CCOCC1 | -14 | · | 1.1 | -5 | · | -1 | ·
Cc1ccc(S(=O)(=O)N(CCC(=O)Nc2ccc(OC(F)(F)F)cc2)c2ccccc2)cc1 | -13 | 14 | 1 | -1 | -2 | 16* | 2
C=CCn1c(SCC(=O)Nc2cc(C)on2)nc2sc3c(c2c1=O)CCCC3 | -6 | -1 | 1 | 0 | -11 | 5 | ·
COc1ccc(Cl)cc1S(=O)(=O)N1CCN(c2ccc(F)cc2)CC1 | -10 | -28 | 1 | -5 | -13 | 2 | ·
O=C(COC(=O)CNS(=O)(=O)c1c(Cl)cccc1Cl)Nc1cccnc1Cl | 4 | -49 | 1 | -3 | 5 | 2 | ·
Cn1c(=O)[nH]c(=O)c2c1nc(Sc1ccccc1)n2CCc1ccccc1 | -12 | -55 | 1 | -4 | -1 | 1 | 2
O=C(COc1ccc(Cl)cc1)NCc1nnc(SCC(=O)Nc2ccc(F)cc2F)o1 | -9 | · | 1 | -4 | · | 2 | ·
CN(C)CCNC(C(=O)Nc1cccc(C(F)(F)F)c1)c1ccccc1 (stereo unspecified) | -38 | · | 1 | -4 | · | 1 | ·
N#C/C(=C\Nc1ccccc1SC(F)(F)F)c1nc(-c2ccccc2)cs1 | -3 | -40 | 1 | 1 | 4 | 12* | 3
CCOCCCNC(=O)/C(C#N)=C/c1ccc(-c2ccc(S(=O)(=O)N3CCOCC3)cc2)o1 | -16 | -27 | 1 | 2 | 0 | 12* | 3
COC(=O)c1cc(=O)n(Cc2ccc(F)cc2)c(=NCc2ccc(F)cc2)s1 | -10 | · | 1 | -1 | · | 14* | 3
COc1cc(C=O)c(Br)cc1OCc1ccc(C)cc1 | -12 | -47 | 1 | -4 | -11 | 1 | ·
Cc1ccc(NC2=Nc3ccccc3N3C2=Nc2c(c(C)nn2-c2ccccc2)C3c2ccc(O)c(O)c2)cc1 (stereo unspecified) | -4 | -34 | 1 | 3 | -12 | 11* | 10
Cc1ccc(SCC(=O)NCCC2=CCCCC2)cc1 | -6 | -43 | 1 | 2 | -12 | 2 | ·
COC(=O)c1ccccc1NC(=O)c1ccc(COc2ccc3c(c2)CCC3)cc1 | -10 | -81 | 1 | -2 | -10 | 14* | 5
CCOC(=O)C1=C(C)NC(SCC(=O)O)=NC1c1ccccc1 (stereo unspecified) | -10 | -37 | 1 | -3 | 2 | 4 | ·
CCCCOC(=O)c1ccc(NC(=S)NC(=O)c2c(Cl)cnn2C)cc1 | 16 | -44 | 1 | 3 | -9 | 16* | 1
CCCCNS(=O)(=O)c1ccc2nc(SCC(=O)Nc3cccc(F)c3)[nH]c2c1 | -25 | -53 | 1 | 0 | 7 | 0 | ·
COc1cc(C)ccc1OCCOc1cc(C)ccc1Cl | -8 | -34 | 1 | -4 | -22 | 4 | ·
